Common to all, as to assay type: binding
The subject of one assay is histone H3 N-terminus. Kind of assay: overall signal intensity in histone peptide array / peptide screens. Conditions: both peptide screens; at the same molar concentrations.
The test system of assay [1] is histone H3 tail peptide (1-12). Kind of assay: 1H,15N HSQC NMR titration with H3 peptide. Conditions: 0.1 mM 15N-labeled PHD1-2; H3 (1-12). The method in brief: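 15N-labelled CHD5 PHD1-2 expressed in E. coli BL21(DE3) pLysS grown in 15NH4Cl minimal medium and induced with 0.5 mM IPTG. GST fusion purified on glutathione agarose and tag cleaved with PreScission protease. Buffer was 20 mM Tris pH 6.8, 150 mM NaCl, 3 mM DTT. 1H,15N HSQC spectra of 0.1 mM protein recorded at 600 MHz with increasing amounts of H3 (1-12) peptide.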

Assay [2] concerns histone H3 combinatorial peptide library. In words: on-bead 5,000-member combinatorial histone H3 library screen. Conditions: for occurrence of peptides with high methylation at H3K4 (me2/3) / occurrence of peptides with low methylation at H3K4 (K4unmod and K4me): PHD1-2 screen. The method in brief: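 One-bead-one-peptide H3 combinatorial library (5,000 members) incubated sequentially with GST-tagged PHD fingers, GST-specific primary antibody, biotinylated secondary antibody, then streptavidin-alkaline phosphatase for bead detection.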

Assay [3] deals with unmodified histone H3 N-terminus (first eleven amino acids). Kind of assay: Amplified Luminescent Proximity Homogeneous Assay. Conditions: 10 μM protein, only biotin- or only 6×His-peptide. The essentials:
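Recombinant CHD5 PHD constructs and H3 (1-11) peptides carrying either a 6×His tag or biotin were diluted in StabilCoat buffer to final 10 μM protein and 1 μM peptide. Mixtures shaken 30 min at ambient temperature. Donor and acceptor beads added at 15 μg/mL each (working), then shaken 30 min in the dark. Emission read at 570/100 nm with ALPHA filters.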

Assay [4] concerns immobilized histone H3 (1-11). In words: surface plasmon resonance.
The mark [5] stands for this setting: bivalent binding model (bivalent analyte), pH 7.5.

This note sets out measurements from publication PMC3518043 (Biochemistry, 2012).

B1: PHD1-2: tandem PHD-fingers of CHD5 (338-468), GST fusion in pGEX-KG; tag cleaved for SPR and NMR (protein)
chain: YETDHQDYCEVCQQGGEIILCDTCPRAYHLVCLDPELEKAPEGKWSCPHCEKEGIQWEPKDDDDEEEEGGCEEEEDDHMEFCRVCKDGGELLCCDACPSSYHLHCLNPPLPEIPNGEWLCPRCTCPPLKGK
modifications: left off: GST, end not stated, kept
As for B1, in the assay with histone H3 N-terminus, the “overall signal intensity compared to either domain alone” value is on record as “notably higher”. Besides, in assay [1], the “binding events in NMR titration” value is given as “two distinct binding events”. Besides, the “occurrence of unmodified lysine-4 among positive beads” value in assay [2] (H3K4unmod, MALDI-TOF identification) is recorded as 44 out of 90. In addition, the “occurrence of H3T3 phosphorylation among positive beads” value in assay [2] (H3T3ph) is recorded as 0 out of 90. Also, the “occurrence of H3T6 phosphorylation among positive beads” value in assay [2] (H3T6ph) is reported as 0 out of 90. In addition, in assay [2] (all peptides), the “occurrence of peptides with high methylation at H3K4 (me2/3)” value is recorded as 13%; the “occurrence of peptides with low methylation at H3K4 (K4unmod and K4me)” value was found to be 74%. Besides, the “occurrence of peptides with high methylation at H3K4 (me2/3)” value in assay [2] (peptides also containing R2me2a or R2me2s) came out at 6%. In addition, in assay [2] (peptides only containing Rme2a/s at H3R2), the “occurrence of peptides with low methylation at H3K4 (K4unmod and K4me)” value is on record as 91%. In addition, the “ALPHA signal with either functionalized peptide alone” value in assay [3] is on record as “no signal above background”. Further, the “increase in affinity (lower Kd) compared with PHD1 and PHD2 alone” value in assay [4] (1:1 Langmuir model) was 4-11 fold. Besides, in assay [4] (1:1 Langmuir model, biotinylated H3 (1-11) on SA chip, pH 7.5), the off-rate kd worked out at 0.00348 ± 5e-05 s⁻¹. Also, in assay [4] (setting [5]), the ka1 was 324 ± 11 M⁻¹ s⁻¹, the ka2 is 2.9×10^−5 ± 1×10^−6 1/RUs, the kd1 amounted to 0.120 ± 0.005 s⁻¹ and the kd2 is 0.00218 ± 3e-05 s⁻¹. The “slower last off-rate (kd) compared with individual domains” value in assay [4] (last off-rate of PHD1-2 vs kd values of individual domains) was 5-6 fold.
